Here are results for one compound from ChEMBL document CHEMBL3817745, “Structure-Activity Relationship for the 4(3H)-Quinazolinone Antibacterials” (J Med Chem, 2016).

A word on the AUC: it is the area under the concentration-time curve, a measure of exposure. High values mean high exposure, low ones low exposure. For orientation: Vd means the apparent volume that relates the amount in the body to the concentration in plasma or blood. Lower therefore signals little distribution into tissue. Usually solubility stands for the dissolved amount per volume that the medium holds. By Tmax is commonly meant the time at which the peak concentration occurs. A word on the Cmax: it is the peak of the concentration-time curve.

In data set [1] the test system is Mus musculus. Nature of the data set: Clearance in ICR mouse peritonitis model infected with methicillin resistant Staphylococcus aureus ATCC 27660 at 10 mg/kg, iv administered as single dose measured up to 8 hrs by UPLC analysis relative to hepatic blood flow. The settings on record: in vivo. The format is ADME, organism-based. Put shortly:
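Fast PK: female ICR mice (n = 2 per time point) given single tail-vein iv injection at 5, 10 or 20 mg/kg in 25% DMSO/65% propylene glycol/10% water (2.5, 5 or 10 mg/mL); terminal cardiac blood at 5 min, 40 min, 2, 4, 8 h; plasma analysed by UPLC with internal standard calibration.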

Data set [2] in a line: Plasma concentration in ICR mouse neutropenic thigh model of methicillin-resistant Staphylococcus aureus NRS70 infection at 20 mg/kg, sc tid administered every 8 hrs starting from 1 hr post infection and measured 7 hrs post last dose by UPLC analysis. The format is ADME, organism-based. The method in brief: (§1)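 Neutropenic thigh model (cyclophosphamide 200 mg/kg ip, NRS70 im), sc doses at 1, 9 and 17 h; at 24 h cardiac blood and uninfected thigh taken (n = 8 per group); thigh homogenate supernatant and plasma acetonitrile-quenched with internal standard, analysed by UPLC with MRM detection.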

The subject of data set [3] is Mus musculus. The data set can be described thus: AUC (0 to infinity) in ICR mouse peritonitis model infected with methicillin resistant Staphylococcus aureus ATCC 27660 at 10 mg/kg, po administered as single dose through gavage by UPLC analysis. The format is ADME, organism-based. On the set-up: dose 10 mg/kg, route oral, time infinity. The settings on record: in vivo. Put shortly:
(§2)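 Female ICR mice, single 10 mg/kg oral gavage in 25% DMSO/55% propylene glycol/20% PBS (2.5 mg/mL); n = 3 per time point; terminal blood 0.5–30 h; plasma protein-precipitated with acetonitrile containing internal standard, quantified by UPLC-UV or MRM against mouse-plasma calibration curve (0–50 μg/mL).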

In data set [4] the test system is Mus musculus. The data set can be described thus: T>MIC in ICR mouse at 10 mg/kg, iv administered as single dose by UPLC analysis.
For data set [5], the system named is Mus musculus. The data set can be described thus: Volume of distribution in ICR mouse peritonitis model infected with methicillin resistant Staphylococcus aureus ATCC 27660 at 10 mg/kg, iv administered as single dose measured up to 24 hrs by UPLC analysis. The format is ADME, organism-based. As to conditions: in vivo, 24 h.
The test system of data set [6] is Mus musculus. The data set can be described thus: AUC (0 to infinity) in ICR mouse peritonitis model infected with methicillin resistant Staphylococcus aureus ATCC 27660 at 10 mg/kg, iv administered as single dose by UPLC analysis. As to conditions: in vivo. The format is ADME, organism-based. On the set-up: dose 10 mg/kg, time infinity, route intravenous.
Data set [7] deals with Mus musculus. The data set can be described thus: Terminal half life in ICR mouse peritonitis model infected with methicillin resistant Staphylococcus aureus ATCC 27660 at 10 mg/kg, iv administered as single dose by UPLC analysis. The format is ADME, organism-based. As to conditions: in vivo.
The subject of data set [8] is Mus musculus. Nature of the data set: Oral bioavailability in ICR mouse peritonitis model infected with methicillin resistant Staphylococcus aureus ATCC 27660 at 10 mg/kg administered as single dose through gavage by UPLC analysis. As to conditions: in vivo. The format is ADME, organism-based. The method in brief:
as §2

Data set [9] has as its system Mus musculus. Nature of the data set: AUC (0 to last) in ICR mouse peritonitis model infected with methicillin resistant Staphylococcus aureus ATCC 27660 at 10 mg/kg, po administered as single dose through gavage measured after 30 hrs by UPLC analysis. The format is ADME, organism-based. Also noted: dose 10 mg/kg, time 0 - last, route oral. As to conditions: in vivo, 30 h. The method in brief:
as §2

Data set [10] concerns Mus musculus. The data set can be described thus: T>MIC in ICR mouse at 10 mg/kg, po administered as single dose through gavage by UPLC analysis.
Data set [11] in a line: Drug level in uninfected thighs of ICR mouse neutropenic thigh model of methicillin-resistant Staphylococcus aureus NRS70 infection at 20 mg/kg, sc tid administered every 8 hrs starting from 1 hr post infection and measured 7 hrs post last dose by UPLC analysis. The settings on record: read-out: Drug uptake. The format is ADME, organism-based. Put shortly: as §1
Data set [12] in a line: Solubility of compound in water. The format is physicochemical. The settings on record: buffer.
For data set [13], the system named is Mus musculus. Nature of the data set: Tmax in ICR mouse peritonitis model infected with methicillin resistant Staphylococcus aureus ATCC 27660 at 10 mg/kg, po administered as single dose through gavage by UPLC analysis. The format is ADME, organism-based. As to conditions: in vivo. The method in brief: as §2
Data set [14] relates to Mus musculus. Nature of the data set: Cmax in ICR mouse peritonitis model infected with methicillin resistant Staphylococcus aureus ATCC 27660 at 10 mg/kg, po administered as single dose through gavage measured at 0.5 hrs post dose by UPLC analysis. The format is ADME, organism-based. Also noted: dose 10 mg/kg, route oral. As to conditions: in vivo. The method in brief: as §2

In data set [15] the test system is Mus musculus. Nature of the data set: Terminal half life in ICR mouse peritonitis model infected with methicillin resistant Staphylococcus aureus ATCC 27660 at 10 mg/kg, po administered as single dose through gavage by UPLC analysis. The format is ADME, organism-based. The settings on record: in vivo. Put shortly: as §2

`C#Cc1ccc(/C=C/c2nc3ccccc3c(=O)n2-c2cccc(C(=O)[O-])c2)cc1.[Na+]`: in the data set with Mus musculus [1], the CL is on record as under 10%. The concentration at 7 h in data set [2] amounted to 2430 ng/mL; in data set [11], 220 ng/mL. For the same compound, the AUC with Mus musculus [3] amounted to 582 µg·min/mL; in the data set on Mus musculus [6] it was 1570 µg·min/mL. The “T>MIC” value with Mus musculus [4] was 24 h; in the data set with Mus musculus [10] it was 30 h. This compound had a Vd with Mus musculus [5] of 3.58 L/kg. The “beta t1/2” value with Mus musculus [7] was found to be 6.5 h; in the data set on Mus musculus [15], 6.6 h. The compound also showed a F in the data set on Mus musculus [8] of 37%. Moreover, the AUClast in the data set on Mus musculus [9] turned out to be 552 µg·min/mL. In data set [12], this compound had a solubility of 1500 µg/mL. Besides, the time to peak (Tmax) with Mus musculus [13] is 0.5 h. The compound further displayed a Cmax in the data set with Mus musculus [14] of 2700 ng/mL.
